High-throughput results: PubChem, several laboratories
A selection: hits, their analogues and other compounds. The true share with any hit is near 0.49%.
ABCG2 block = inhibitors of human ABCG2 transporter, ABCB1 counter-screen | Q9UNQ0 | IgMXP3 cells, JC-1 efflux, flow cytometry | inhibition, % at 6.6 µM | 190,000 tested, 0.1% active | AID 1325;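 active = inhibition above 80%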
Target sequence (Q9UNQ0 whole entry, looked up): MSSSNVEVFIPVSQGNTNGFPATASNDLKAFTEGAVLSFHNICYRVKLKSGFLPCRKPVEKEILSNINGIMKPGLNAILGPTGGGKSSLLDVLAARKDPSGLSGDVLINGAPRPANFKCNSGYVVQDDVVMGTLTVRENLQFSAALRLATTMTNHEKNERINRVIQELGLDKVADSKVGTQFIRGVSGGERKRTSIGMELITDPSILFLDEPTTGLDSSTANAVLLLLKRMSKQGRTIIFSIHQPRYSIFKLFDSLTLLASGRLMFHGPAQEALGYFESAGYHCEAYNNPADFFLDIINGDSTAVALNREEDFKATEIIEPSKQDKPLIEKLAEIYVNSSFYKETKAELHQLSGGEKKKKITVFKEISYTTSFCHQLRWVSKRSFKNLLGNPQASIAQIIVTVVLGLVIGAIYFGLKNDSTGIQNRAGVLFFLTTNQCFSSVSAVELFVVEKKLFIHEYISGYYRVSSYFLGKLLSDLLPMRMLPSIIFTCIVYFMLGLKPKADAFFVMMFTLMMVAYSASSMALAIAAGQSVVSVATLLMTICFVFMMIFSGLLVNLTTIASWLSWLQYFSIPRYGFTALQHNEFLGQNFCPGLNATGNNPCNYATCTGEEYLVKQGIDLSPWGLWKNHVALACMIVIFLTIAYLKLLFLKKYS
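Read-out basis: Efflux inhibition in percent versus controls | Test system: ABCG2 IgMXP3 and barcoded ABCB1 CCRF-Adr cell mix | Quantity: 3 million cells/mL in well | Schedule: 10 min at 25 °C | Control set: Nicardipine as high control, DMSO as low control | Reagent: JC-1 as fluorescent efflux pump substrate | Signal: Flow cytometry of retained JC-1 fluorescence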
Efa HMGR inh = E. faecalis class II HMG-CoA reductase inhibition; purified E. faecalis HMGR, NADPH absorbance 340 nm kinetic; inhibition, % at 10 µM; 190,000 tested, 0.41% active;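 active = inhibition above a set limit, the median over all tested compounds plus 3 SD, cut at about 9.5% in these data; inconclusive = no clear call, values can overlap the other calls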;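 note: enzyme runs in reverse so mevalonate oxidation gives rising NADPH absorbance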
ABCB1 block = human ABCB1 inhibition, ABCG2 as counter-screen. AID 1326. 190,000 tested, 0.067% active. inhibition, % at 6.6 µM. P08183. CCRF-Adr cells, JC-1 efflux, flow cytometry; in the data active = inhibition above about 40%;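 note: higher value means more JC-1 retained so stronger ABCB1 efflux block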
HSV augment = increases HSV replication in cells | HSV replication augmentation in cells, fold increase | maximum fold increase | 220,000 tested, 0.005% active; in the data active = maximum fold increase above about 1.5; inconclusive = no clear call, values can overlap the other calls; tested in PC3 cells
ABCB1 single pt = confirmation of human ABCB1 transporter inhibitors, ABCG2 counter-screen. 270 tested, 7% active. shares compounds with ABCG2 block. inhibition, % at 6.6 µM. CCRF-Adr cells, JC-1 efflux, flow cytometry;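 active = inhibition of pump activity above 50%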
ABCG2 single pt = inhibits human ABCG2 efflux, confirmed at single point. AID 1453. IgMXP3 cells, JC-1 efflux, flow cytometry. inhibition, % at 6.6 µM. shares compounds with ABCG2 block. 270 tested, 6% active;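 active = inhibition above 50%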
IgMXP3 autofluor = counter-screen for ABCG2 inhibitors: compound fluorescence in IgMXP3 cells; fluorescence at 6.6 µM; 270 tested, 30% active; AID 1480; shares compounds with ABCG2 block; compound autofluorescence 488/530 nm, flow; hits give high values;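 active = fluorescence in ABCG2-expressing cells above the plate's control-well mean plus 3 SD, cut at about 15 in these data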
CCRF autofluor = counter-screen for ABCB1 inhibitors: compound fluorescence in CCRF-Adr cells; 270 tested, 30% active; shares compounds with ABCG2 block; compound autofluorescence 488/530 nm, flow cytometry; hits give high values; fluorescence at 6.6 µM;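 active = fluorescence beyond the plate control mean plus 3 SD, with a fluorescence-to-maximum score over 2, cut at about 25 in these data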
Numbers stand for hits; - = inactive; ? = inconclusive; . = not tested or not shown; + = active, no number.

SMILES	ABCG2 block	Efa HMGR inh	ABCB1 block	HSV augment	ABCB1 single pt	ABCG2 single pt	IgMXP3 autofluor	CCRF autofluor
CCC[C@@H]1CCCO[C@@](C(=O)NCc2ccccn2)(C(F)(F)F)C1	.	.	.	-	.	.	.	.
COC(=O)C(C)n1cnc2c(nnn2-c2ccc(OC)cc2)c1=O (centres undefined)	-	14	-	-	.	.	.	.
CC(=O)c1ccc(NC(=O)CN(C)CC(=O)Nc2cccc(F)c2)cc1	-	-	-	-	.	.	.	.
C=CCOc1ccc(Br)cc1CNC(C)(C)C	-	22	-	-	.	.	.	.
O=C(Nc1ccccc1)Nc1nc(-c2ccc(F)cc2)cs1	81	-	-	-	-	-	-	-
Cc1cc(C(=O)NNS(=O)(=O)c2ccc(C(C)(C)C)cc2)nn1C(C)(C)C	.	.	.	-	.	.	.	.
COc1ccc(N2CCN(C(=O)c3ccc(NS(=O)(=O)c4ccccc4)cc3)CC2)cc1	83	-	-	-	-	-	63	-
O=C(N/N=C1\CCCc2c1[nH]c1ccc([N+](=O)[O-])cc21)c1ccncc1	114	-	-	-	-	-	-	-
O=[N+]([O-])c1ccc(/C=C/C2=NN(c3ccccc3)C(c3ccco3)C2)cc1 (centres undefined)	+	-	+	?	.	.	.	.
COc1ccccc1NC(=O)/C(=C/c1cccc([N+](=O)[O-])c1)c1ccccc1	-	-	-	-	-	-	-	-
CCc1nc(SCC(=O)Nc2sc(C)c(C)c2C(=O)OC)c2ccccc2n1	-	-	-	-	.	.	.	.
CCOP(=O)(Nc1ccc2oc(=O)c3ccccc3c2c1)OCC	.	.	.	-	.	.	.	.
CCOc1ccc(NC(=O)c2cccc3c2C(=O)N(CCOC)C3)cc1	82	-	-	-	-	52	-	-
Cc1nc(S/C(=C/c2ccc(OCc3ccc(C(=O)O)cc3)cc2)C(=O)O)n[nH]1	-	-	-	-	.	.	.	.
Cc1ccc(NS(=O)(=O)c2ccc3c(c2)C(=O)c2ccccc2C3=O)c(C)c1	-	-	-	-	.	.	.	.
CC12CCC(C(=O)N(CC(O)CN3CCCCC3)C1=O)C2(C)C (centres undefined)	-	-	-	-	.	.	.	.
O=C(CSc1nc2ccccc2n1S(=O)(=O)c1cccc([N+](=O)[O-])c1)NCc1cccs1	-	-	-	-	.	.	.	.
Cc1ccc(CN2CCN(Cc3cccc4nccnc34)CC2CCO)cc1 (centres undefined)	.	.	.	-	.	.	.	.
CCN(CC)c1ccc2cc(-c3nc4ccccc4[nH]3)c(=O)oc2c1	-	-	-	?	-	-	122	296
CS(=O)(=O)N1CCc2cc(C(=O)N3CCCCC3)ccc21	-	-	-	-	.	.	.	.
O=c1c(/C=C(\O)c2ccccc2)nc2ccccc2n1-c1ccccc1	-	-	45	-	-	-	-	77
Cc1[nH][nH]c(=O)c1C(c1c(C)[nH][nH]c1=O)c1cn(Cc2ccc(F)cc2)c2ccccc12	-	53	-	-	.	.	.	.
CCN1C(=O)/C(=C/C=C2/Sc3ccccc3N2CCO)SC1=S	-	-	-	?	.	.	.	.
CCCCN1C(=O)/C(=C/C=C2\Oc3ccccc3N2CC)SC1=S	89	-	-	-	-	-	162	423
N#Cc1c(N)nc2c(c1-c1ccc(F)cc1)c(=O)nc1sccn12	-	-	-	-	.	.	.	.
SMILES	ABCG2 block	Efa HMGR inh	ABCB1 block	HSV augment	ABCB1 single pt	ABCG2 single pt	IgMXP3 autofluor	CCRF autofluor
NNC(=O)C1CC1c1ccc(Cl)cc1 (centres undefined)	-	19	-	-	.	.	.	.
CC(Sc1n[nH]c(N)n1)C(=O)Nc1cccc(S(=O)(=O)N2CCOCC2)c1 (centres undefined)	-	-	-	-	.	.	.	.
O=C1C2N=NN(CC(=O)N3N=C(c4ccccc4)CC3c3ccc([N+](=O)[O-])cc3)C2C(=O)N1c1ccccc1 (centres undefined)	-	-	-	-	.	.	.	.
CC1CCCC(NC(=O)COC(=O)COc2ccccc2Cl)C1C (centres undefined)	-	11	-	-	.	.	.	.
CCN(CC)S(=O)(=O)c1ccc(Cl)c(NC(=O)COC(=O)/C=C/c2ccc(O)c(OC)c2)c1	-	-	-	-	.	.	.	.
CCC(=O)C1=C(N2CCCC2)CC(C)(C)CC1=O	-	-	-	-	.	.	.	.
